Results: PMC4493896 (Journal of Medicinal Chemistry, 2015)
Blank lines part the entries; values can stand above or below the molecule they belong to.

Legend:
Nurr1/NR4A2 mRNA = assay: qRT-PCR of endogenous CREB target gene in HEK 293T cells; type: cell-based; settings: forskolin 10 μM
[1] = test system: CREB-mediated gene transcription; assay: CREB Renilla luciferase; type: cell-based; settings: HEK 293T cells
cancer and normal cells = settings: same assay conditions; cited from earlier work
[2] = test system: A549, MCF-7, MDA-MB-231, MDA-MB-468 cells; assay: MTT assay, statements across the cancer cell line panel; type: cell-based; settings: 72 h
Outline: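 Cells in DMEM with nonessential amino acids and 10% FBS (37 °C, 5% CO2) attached overnight, then took test compound at a range of concentrations up to 100 μM for 72 h. MTT (0.5 mg/mL in complete medium) was added for 3 h at 37 °C, formazan dissolved in DMSO, A570 read. Growth = 100×(At−A0)/(Ac−A0), with time-0 and medium-treated controls.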

Structure (SMILES): C=C[C@@]1(C)CC(=O)[C@]2(O)[C@@]3(C)[C@@H](O)CCC(C)(C)[C@@H]3[C@H](O)[C@H](OC(C)=O)[C@@]2(C)O1 [forskolin]
stimulation of Nurr1/NR4A2 level (Nurr1/NR4A2 mRNA): ~31 fold

Structure (SMILES): Cl.NCCCOc1cc2ccccc2cc1C(=O)NCCCOc1cc2ccccc2cc1C(=O)Nc1ccc(Cl)cc1 [Compound 3b, 3-(3-Aminopropoxy)-N-(3-((3-((4-chlorophenyl)carbamoyl)naphthalen-2-yl)oxy)propyl)-2-naphthamide Hydrochloride]
decrease of CREB inhibition activity in comparison to 3a [1]: about 2 fold

Structure (SMILES): COc1cccc2c1C(=O)c1c(O)c3c(c(O)c1C2=O)C[C@@](O)(C(=O)CO)C[C@@H]3O[C@H]1C[C@H](N)[C@H](O)[C@H](C)O1 [doxorubicin]
differential toxicity between cancer and normal cells (cancer and normal cells): did not show differential toxicity

Structure (SMILES): Cl.O=C(NCCCOc1cc2ccccc2cc1C(=O)Nc1ccc(Cl)cc1O)c1cc2ccccc2cc1OCCCN1CCOCC1 [Compound 3e, N-(4-Chloro-2-hydroxyphenyl)-3-(3-(3-(3-morpholinopropoxy)-2-naphthamido)propoxy)-2-naphthamide Hydrochloride]
growth inhibition activity in the other three cancer cell lines ([2]; A549, MCF-7, MDA-MB-231, MTT): no activity

GI50 ([2]; read-out: GI50 values, range over all four cancer cell lines): 10.2 to 82.7 µM
Structure (SMILES): O=C(NCCCOc1cc2ccccc2cc1C(=O)Nc1ccc(Cl)cc1O)c1cc2ccccc2cc1OCCCO [Compound 3g, N-(4-Chloro-2-hydroxyphenyl)-3-(3-(3-(3-hydroxypropoxy)-2-naphthamido)propoxy)-2-naphthamide]
